Measured values: article PMC7047882 (Archives of biochemistry and biophysics, 2019)
Like-named read-outs stand apart in the source and are kept apart here.

Columns and labels:
[1] = target: T1, bovine brain tubulin (Bos taurus, UniProt P81947+Q6B856); test: biochemical; format: binding; settings: for inhibition at 30 µM: pH 6.9, read-out: Effect on DZA binding (% inhibition ± SE)
[2] = target: T1, bovine brain tubulin; test: Recovery of compound-induced aberrant tubulin polymer by centrifugation; format: biochemical; settings: for tubulin recovery by centrifugation (in words): pH 6.9, 2 mM MgCl2, 22 °C
In short: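 Electrophoretically homogeneous bovine brain tubulin, without gel filtration, was used. Reaction mixtures contained 0.1 M Mes (pH 6.9 or 6.5, adjusted with NaOH) with 2 mM MgCl₂ at 22 °C. The test compound was added from dimethyl sulfoxide stocks, and controls received equal dimethyl sulfoxide. Reactions were run in glass vessels, and aberrant polymer was harvested by centrifugation and read as tubulin in pellets.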

[3] = target: T1, bovine brain tubulin; test: Turbidity development; format: biochemical
In short: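 Electrophoretically homogeneous bovine brain tubulin, without the gel-filtration step used for the binding studies. Reactions were run in glass vessels in 0.1 M Mes, brought to pH 6.5 or 6.9 with NaOH, with MgCl2 (for example 2 mM, 22 °C). Test compounds were added from dimethyl sulfoxide stocks, with the same dimethyl sulfoxide concentration in controls. The read-out was turbidity development.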

[4] = tested on: tubulin; settings: cited from earlier work
[5] = tested on: tubulin; settings: cited from earlier work; remark: listed apart in the source
[6] = tested on: tubulin; settings: cited from earlier work; remark: listed apart in the source
[7] = tested on: cultured cancer cells; settings: cited from earlier work

T1 sequence (Q6B856 whole entry): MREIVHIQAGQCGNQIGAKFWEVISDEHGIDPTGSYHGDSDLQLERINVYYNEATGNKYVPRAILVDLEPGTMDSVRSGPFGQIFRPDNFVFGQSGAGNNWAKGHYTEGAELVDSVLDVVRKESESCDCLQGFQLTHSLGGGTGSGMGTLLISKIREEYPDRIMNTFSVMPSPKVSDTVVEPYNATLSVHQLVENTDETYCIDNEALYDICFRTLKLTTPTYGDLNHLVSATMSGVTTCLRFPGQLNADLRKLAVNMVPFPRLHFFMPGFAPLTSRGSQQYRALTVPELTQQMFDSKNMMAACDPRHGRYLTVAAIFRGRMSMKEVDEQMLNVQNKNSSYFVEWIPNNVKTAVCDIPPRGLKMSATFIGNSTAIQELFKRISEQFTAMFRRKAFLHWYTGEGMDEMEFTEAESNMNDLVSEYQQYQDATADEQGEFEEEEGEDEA
T1 sequence (P81947 whole entry): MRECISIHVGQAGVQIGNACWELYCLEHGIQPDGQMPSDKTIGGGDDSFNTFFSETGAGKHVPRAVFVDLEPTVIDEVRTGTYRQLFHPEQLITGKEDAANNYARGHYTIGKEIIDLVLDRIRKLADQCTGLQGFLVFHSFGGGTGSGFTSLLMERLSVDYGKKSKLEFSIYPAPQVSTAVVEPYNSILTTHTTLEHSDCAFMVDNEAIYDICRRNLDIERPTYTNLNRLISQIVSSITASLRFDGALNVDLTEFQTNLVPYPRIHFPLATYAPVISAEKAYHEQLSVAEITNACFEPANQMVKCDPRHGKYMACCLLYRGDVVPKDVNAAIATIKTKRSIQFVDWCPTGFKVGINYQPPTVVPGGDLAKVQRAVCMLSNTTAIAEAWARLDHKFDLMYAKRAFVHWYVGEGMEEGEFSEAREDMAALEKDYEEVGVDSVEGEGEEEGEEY

## CC[C@H](C)[C@@H]([C@@H](CC(=O)N1CCC[C@H]1[C@H](OC)[C@@H](C)C(=O)N[C@@H](Cc1ccccc1)c1nccs1)OC)N(C)C(=O)[C@@H](NC(=O)[C@H](C(C)C)N(C)C)C(C)C [D10, dolastatin 10]
[1]; without a tubulin preincubation
  inhibition of [^3H]DZA binding to tubulin (in words): inhibition was negligible
[2]; 10 and 20 μM compound
  tubulin recovery by centrifugation (in words): even larger amounts
[3]; all conditions examined
  turbidity development (in words): Extensive turbidity development

## CC(C)[C@H](O)C(=O)N[C@H]1Cc2ccc3c(c2)[C@]24C5=C(N=C(O5)[C@H](C(C)C)NC1=O)c1nc(Cl)c(o1)-c1c(Cl)[nH]c5cccc(c15)-c1cccc2c1N[C@@H]4O3 [DZA, diazonamide A]
[1]
  inhibition of [^3H]DZA binding to tubulin (in words): no inhibition of binding
[2]; 10 and 20 μM compound
  tubulin recovery by centrifugation (in words): large amounts
[2]; pH 6.5, 2 mM MgCl2, 22 °C
  tubulin recovered in pellets (in words): almost all the tubulin
[3]; 0.1 M Mes (pH 6.5), 2 mM MgCl2, 22 °C
  turbidity development (in words): differed little from that with D10
[4]
  inhibition of binding of [^3H]vinblastine to tubulin (in words): no inhibition
[5]
  inhibition of binding of [^3H]D10 to tubulin (in words): no inhibition
[6]
  inhibition of tubulin assembly (in words): potent inhibitor

## COc1cc2cc(c1Cl)N(C)C(=O)C[C@H](OC(=O)[C@H](C)N(C)C(C)=O)[C@]1(C)O[C@H]1[C@H](C)[C@@H]1C[C@@](O)(NC(=O)O1)[C@H](OC)/C=C/C=C(\C)C2 [Maytansine, maytansine]
[1]
  inhibition at 30 µM: 9.2 ± 6%

## COc1ccc(/C=C\c2cc(OC)c(OC)c(OC)c2)cc1O [Combretastatin A-4, combretastatin A-4]
[1]
  inhibition at 30 µM: 17 ± 3%

## CN[C@H](C(=O)N[C@H](C(=O)N(C)[C@H](/C=C(\C)C(=O)O)C(C)C)C(C)(C)C)C(C)(C)c1cn(C)c2ccccc12 [Hemiasterlin, hemiasterlin]
[1]
  inhibition at 30 µM: 43 ± 3%
[2]; 20 μM compound
  tubulin recovery by centrifugation (in words): a moderate amount

## COc1ccc(C[C@H]2NC(=O)/C=C/C[C@@H]([C@H](C)[C@H]3O[C@@H]3c3ccccc3)OC(=O)[C@H](CC(C)C)OC(=O)[C@H](C)CNC2=O)cc1Cl [Cryptophycin 1, cryptophycin 1]
[1]; preincubated tubulin, near maximal with 3 μM compound
  maximal inhibition of [^3H]DZA binding: 50-60%
[3]; most conditions examined
  turbidity development (in words): little turbidity development
[7]
  IC50 values for cultured cancer cells (in words): picomolar

## CC[C@]1(O)C[C@@H]2CN(CCc3c([nH]c4ccccc34)[C@@](C(=O)OC)(c3cc4c(cc3OC)N(C)[C@H]3[C@@](O)(C(=O)OC)[C@H](OC(C)=O)[C@]5(CC)C=CCN6CC[C@]43[C@@H]65)C2)C1 [Vinblastine, vinblastine]
[1]
  inhibition of [^3H]DZA binding to tubulin (in words): absolutely no inhibitory effect
[1]; pH 6.9
  Effect on DZA binding (% enhancement ± SE; indicated by E before the value): E 11 ± 5%
[2]; 20 μM compound
  tubulin recovery by centrifugation (in words): even larger amounts
